From ChEMBL document CHEMBL2401738, “Construction and functionalization of pyranone ring fused with pyran moiety: design and synthesis of novel pyrano[4,3-b]pyran-5(4H)-ones as potential inhibitors of sirtuins” (Bioorg Med Chem Lett, 2013)

test system: Saccharomyces cerevisiae; experiment: Inhibition of Saccharomyces cerevisiae TEL::URA3 SIR2-mediated URA3 reporter gene silencing at 50 uM after 24 to 48 hrs in presence of 5-FOA relative to control
Procedure, shortened: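 Yeast strain with telomere-integrated URA3 reporter. Sir2 silencing of URA3 allows growth in 5-fluoroorotic acid, and inhibition of the yeast SIRT1 homologue Sir2 is scored by reduced growth in 5-FOA. Stereoisomer mixtures were tested unseparated at a single fixed concentration of 50.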

inhibition [%] | SMILES
15.3 | CC1(C)CC(=O)C2=C(C1)Oc1c(I)c(-c3ccccc3)oc(=O)c1C2c1ccco1 (configuration not stated)
32.4 | COc1ccc(C2C3=C(CC(C)(C)CC3=O)Oc3c(I)c(-c4ccccc4)oc(=O)c32)cc1 (configuration not stated)
0.5 | CCOC(=O)C1=C(C)Oc2c(I)c(-c3ccccc3)oc(=O)c2C1c1cccc(F)c1 (configuration not stated)
1.01 | CCCCC#Cc1c(-c2ccccc2)oc(=O)c2c1OC1=C(C(=O)CC(C)(C)C1)C2c1cccc(O)c1 (configuration not stated)
43.2 | CC1(C)CC(=O)C2=C(C1)Oc1c(I)c(-c3ccccc3)oc(=O)c1C2c1cccs1 (configuration not stated)
49.5 | CC1(C)CC(=O)C2=C(C1)Oc1c(I)c(-c3ccccc3)oc(=O)c1C2c1ccc(F)cc1 (configuration not stated)
43.9 | CCC1C2=C(CC(C)(C)CC2=O)Oc2c(I)c(-c3ccccc3)oc(=O)c21 (configuration not stated)
1.51 | CCOC(=O)C1=C(C)Oc2c(-c3ccc(O)cc3)c(-c3ccccc3)oc(=O)c2C1c1cccc(F)c1 (configuration not stated)
25.3 | CC1(C)CC(=O)C2=C(C1)Oc1c(I)c(C3(O)CCCCC3)oc(=O)c1C2c1ccc(F)cc1 (configuration not stated)
3.3 | CC1(C)CC(=O)C2=C(C1)Oc1c(-c3ccccc3)c(-c3ccccc3)oc(=O)c1C2c1cccc(O)c1 (configuration not stated)

test system: not listed separately; experiment: (§1) Inhibition of Saccharomyces cerevisiae TEL::URA3 SIR2-mediated URA3 reporter gene silencing after 24 to 48 hrs in presence of 5-FOA
Procedure, shortened: (§2)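 Yeast cell-based reporter silencing assay with URA3 integrated in the telomeric region. Sir2-mediated silencing of URA3 permits growth in 5-fluoroorotic acid, so Sir2 inhibition is read as loss of growth on 5-FOA. Compounds were tested as unseparated stereoisomer mixtures over a dose range, and IC50 was taken from the dose-response.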

IC50 [µM] | SMILES
78 | CCC1C2=C(CC(C)(C)CC2=O)Oc2c(I)c(-c3ccccc3)oc(=O)c21 (configuration not stated)

test system: Saccharomyces cerevisiae; experiment: as §1; procedure, shortened: as §2

inhibition | SMILES
Dose-dependent effect | CCC1C2=C(CC(C)(C)CC2=O)Oc2c(I)c(-c3ccccc3)oc(=O)c21 (configuration not stated)
